≈ marks a conversion by molar mass, not a printed value.
What was measured:
[1] = tested on: J774; assay: Selectivity index, ratio of IC50 for COX1-mediated PGE2 production to IC50 for COX2-mediated PGE2 production in mouse J774 cells; assay type: cell-based
Summary of the method: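 Ratio of the COX-1 IC50 to the COX-2 IC50, both from PGE2 RIA in J774 cells. For COX-1, cells were given compound for 15 min, then 15 μM arachidonic acid for 30 min; lower concentrations (0.01–1 μM) were tested when warranted. For COX-2, cells were given LPS 10 µg/mL for 24 h with compound at 0.01–10 μM. IC50 came from a sigmoidal variable-slope fit.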

[2] = target: T1, Prostaglandin G/H synthase 2 (Mus musculus) (UniProt Q05769); assay: Inhibition of COX2-mediated PGE2 production in LPS-induced mouse J774 cells by radioimmunoassay relative to control; assay type: cell-based; design: concentration or dose not given beside the values; conditions: concentration not given here
T1 sequence (whole entry): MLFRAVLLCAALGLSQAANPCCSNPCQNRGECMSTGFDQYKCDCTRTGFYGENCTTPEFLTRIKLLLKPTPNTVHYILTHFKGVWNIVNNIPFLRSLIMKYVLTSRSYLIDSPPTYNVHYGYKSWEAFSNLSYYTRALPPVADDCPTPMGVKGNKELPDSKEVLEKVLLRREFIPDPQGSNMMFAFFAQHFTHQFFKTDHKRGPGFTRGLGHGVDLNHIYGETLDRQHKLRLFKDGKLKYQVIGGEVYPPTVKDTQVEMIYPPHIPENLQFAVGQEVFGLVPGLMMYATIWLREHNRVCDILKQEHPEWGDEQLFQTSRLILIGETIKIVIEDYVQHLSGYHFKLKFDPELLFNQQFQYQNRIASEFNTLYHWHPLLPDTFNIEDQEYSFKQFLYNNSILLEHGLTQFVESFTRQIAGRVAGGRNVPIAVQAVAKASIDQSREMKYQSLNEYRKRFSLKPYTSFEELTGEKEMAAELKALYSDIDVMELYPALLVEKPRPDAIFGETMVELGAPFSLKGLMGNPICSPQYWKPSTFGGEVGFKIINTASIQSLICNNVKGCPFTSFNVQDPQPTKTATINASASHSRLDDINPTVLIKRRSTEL
Summary of the method: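 J774 cells, cultured as for the COX-1 assay, were stimulated 24 h with E. coli LPS (10 µg/mL) to induce COX-2, with or without compound at 0.01–10 μM. Supernatant PGE2 was measured by RIA as % inhibition versus control, triplicate wells, mean of three experiments. IC50 came from a sigmoidal variable-slope dose-response fit.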

[3] = target: T2, Prostaglandin G/H synthase 1 (Mus musculus) (UniProt P22437); assay: Inhibition of COX1-mediated PGE2 production in mouse J774 cells at 10 uM preincubated for 15 mins measured after 30 mins by radioimmunoassay relative to control; assay type: cell-based
T2 sequence (whole entry): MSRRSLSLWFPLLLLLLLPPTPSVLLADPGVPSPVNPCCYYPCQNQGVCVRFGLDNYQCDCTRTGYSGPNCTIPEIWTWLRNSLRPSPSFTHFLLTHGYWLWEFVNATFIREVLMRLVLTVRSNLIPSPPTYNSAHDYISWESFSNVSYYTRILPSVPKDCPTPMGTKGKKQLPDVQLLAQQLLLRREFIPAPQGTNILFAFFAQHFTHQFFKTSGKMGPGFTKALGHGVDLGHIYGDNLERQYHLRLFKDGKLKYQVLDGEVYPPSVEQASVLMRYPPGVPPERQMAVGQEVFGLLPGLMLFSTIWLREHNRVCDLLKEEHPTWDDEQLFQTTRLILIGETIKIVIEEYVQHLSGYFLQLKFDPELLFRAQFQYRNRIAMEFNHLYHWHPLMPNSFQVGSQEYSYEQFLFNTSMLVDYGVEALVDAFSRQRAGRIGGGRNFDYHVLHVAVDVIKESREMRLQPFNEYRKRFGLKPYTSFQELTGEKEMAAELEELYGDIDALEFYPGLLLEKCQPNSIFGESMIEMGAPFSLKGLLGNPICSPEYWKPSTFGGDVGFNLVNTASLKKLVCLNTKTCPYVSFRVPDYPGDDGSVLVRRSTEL
Summary of the method: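 Murine J774 macrophages in DMEM with 10% FBS, glutamine, HEPES, pyruvate and antibiotics, adhered 2 h at 37 °C in 5% CO2. Medium was refreshed, cells were pretreated with compound for 15 min, then given 15 μM arachidonic acid for 30 min at 37 °C. PGE2 in supernatant was measured by RIA as % inhibition versus control, triplicate wells, mean of three experiments.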

[4] = target: T3, Prostaglandin G/H synthase 1 (Mus musculus, UniProt P22437); assay: Inhibition of COX1-mediated PGE2 production in mouse J774 cells preincubated for 15 mins measured after 30 mins by radioimmunoassay; assay type: cell-based
T3 sequence (P22437 whole entry): T2 sequence (whole entry)
Summary of the method: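 Murine J774 macrophages in DMEM/10% FBS, adhered 2 h at 37 °C. […] Supernatant PGE2 measured by RIA. Triplicate wells, mean of three experiments; IC50 by sigmoidal variable-slope fit.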

[5] = target: T4, Prostaglandin G/H synthase 2 (Mus musculus, UniProt Q05769); assay: Inhibition of COX2-mediated PGE2 production in LPS-induced mouse J774 cells by radioimmunoassay; assay type: cell-based
T4 sequence (Q05769 whole entry): T1 sequence (whole entry)
Summary of the method: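 J774 murine macrophages stimulated 24 h with E. coli LPS (10 µg/mL) to induce COX-2, with or without compound (0.01–10 μM). Supernatant PGE2 measured by RIA; percent inhibition against controls. Triplicate wells, mean of three experiments; IC50 from sigmoidal variable-slope fit.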

[6] = tested on: Mus musculus; assay: Analgesic activity in Swiss albino mouse assessed as reduction of acetic acid-induced writhing at 35.9 nmol/kg, po after 5 mins; assay type: functional; design: scale not given: the % may be the effect or the level left
Summary of the method: (§1)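 Male Swiss albino mice (23-25 g), standard diet and water ad libitum, 23 ± 1 °C, 12 h light/dark cycle. Test compound given orally; 0.6% acetic acid (10 mL/kg) injected ip. Stretching movements counted for 10 min, beginning 5 min after administration.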

[7] = tested on: Mus musculus; assay: Analgesic activity in Swiss albino mouse assessed as reduction of acetic acid-induced writhing at 71.8 nmol/kg, po after 5 mins; assay type: functional; design: scale not given: the % may be the effect or the level left; summary of the method: as §1
[8] = tested on: Aorta; assay: Vasorelaxant activity in Wistar rat endothelium-denuded thoracic aortic ring assessed as inhibition of KCl-induced contractile tone in presence of guanylate cyclase inhibitor ODQ; assay type: functional, tissue-based
Summary of the method: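 Male normotensive Wistar rats (250–350 g); thoracic aortic rings, endothelium removed by rubbing, removal confirmed by <10% relaxation to ACh (10 µM) in KCl (30 mM)-contracted rings. ODQ 1 µM incubated after confirmation; rings contracted with KCl 30 mM, then 3-fold increasing compound concentrations (1 nM–10 µM). Isometric tension; pIC50 from half reduction of KCl tone; mean ± SE, 6–10 experiments.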

[9] = Solubility of the compound in PBS buffer at pH 7.4 by HPLC analysis; assay type: physicochemical
Summary of the method: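 20 mM DMSO stocks diluted 1:100 into 0.01 M PBS pH 7.4 in duplicate wells of a solubility filter plate, shaken 90 min at 300 rpm. Seven-point calibration standards from 1 to 200 μM.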

[10] = Solubility of the compound in simulated gastric fluid without pepsin at pH 1.5 by HPLC analysis; assay type: physicochemical
Summary of the method: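 Compound from 20 mM DMSO stock diluted 1:100 into 0.05 M simulated gastric fluid without pepsin (pH 1.5 with HCl), duplicate wells on a solubility filter plate, shaken 90 min at 300 rpm. Seven-point calibration standards from 1 to 200 μM.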

[11] = tested on: Mus musculus; assay: Analgesic activity in Swiss albino mouse assessed as reduction of acetic acid-induced writhing at 73.6 nmol/kg, po after 5 mins; assay type: functional; design: scale not given: the % may be the effect or the level left; summary of the method: as §1
[12] = tested on: Rattus norvegicus; assay: Antiinflammatory activity in rat assessed as reduction of carrageenan-induced paw pressure at 40 mg/kg, po after 30 mins post carrageenan-challenge; assay type: functional; design: scale not given: the % may be the effect or the level left
Summary of the method: (§2)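 Rats (Sprague-Dawley or Wistar, 150-200 g) received intraplantar carrageenan 4 h before testing, then oral compound or CMC vehicle. Paw-pressure threshold read before treatment and at 15, 30, 45 and 60 min after treatment, compared with saline and carrageenan controls.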

[13] = tested on: Rattus norvegicus; assay: Antiinflammatory activity in rat assessed as reduction of carrageenan-induced paw pressure at 40 mg/kg, po after 15 mins post carrageenan-challenge; assay type: functional; design: scale not given: the % may be the effect or the level left; summary of the method: as §2
[14] = tested on: Rattus norvegicus; assay: Antiinflammatory activity in rat assessed as reduction of carrageenan-induced paw pressure at 40 mg/kg, po after 45 mins post carrageenan-challenge; assay type: functional; design: scale not given: the % may be the effect or the level left; summary of the method: as §2
[15] = tested on: Rattus norvegicus; assay: Antiinflammatory activity in rat assessed as reduction of carrageenan-induced paw pressure at 20 mg/kg, po after 30 mins post carrageenan-challenge; assay type: functional; design: scale not given: the % may be the effect or the level left; summary of the method: as §2
[16] = tested on: Mus musculus; assay: Analgesic activity in Swiss albino mouse assessed as reduction of acetic acid-induced writhing at 5.5 nmol/kg, po after 5 mins; assay type: functional; design: scale not given: the % may be the effect or the level left; summary of the method: as §1
[17] = tested on: Mus musculus; assay: Analgesic activity in Swiss albino mouse assessed as reduction of acetic acid-induced writhing at 18.4 nmol/kg, po after 5 mins; assay type: functional; design: scale not given: the % may be the effect or the level left; summary of the method: as §1
[18] = tested on: Rattus norvegicus; assay: Antiinflammatory activity in rat assessed as reduction of carrageenan-induced paw pressure at 20 mg/kg, po after 45 mins post carrageenan-challenge; assay type: functional; design: scale not given: the % may be the effect or the level left; summary of the method: as §2
[19] = tested on: Mus musculus; assay: Analgesic activity in Swiss albino mouse assessed as reduction of acetic acid-induced writhing at 36.8 nmol/kg, po after 5 mins; assay type: functional; design: scale not given: the % may be the effect or the level left; summary of the method: as §1
[20] = tested on: Rattus norvegicus; assay: Antiinflammatory activity in rat assessed as reduction of carrageenan-induced oedema in right hind paw at 40 mg/kg, po after 4 hrs post carrageenan-challenge; assay type: functional; design: scale not given: the % may be the effect or the level left
Summary of the method: (§3)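 Sprague-Dawley or Wistar rats (150-200 g). Carrageenan injected intraplantar; oral treatment with test compound or CMC vehicle. Right hind paw volume measured 4 h after carrageenan and compared with saline- and carrageenan-treated controls.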

[21] = tested on: Rattus norvegicus; assay: Antiinflammatory activity in rat assessed as reduction of carrageenan-induced paw pressure at 20 mg/kg, po after 60 mins post carrageenan-challenge; assay type: functional; design: scale not given: the % may be the effect or the level left; summary of the method: as §2
[22] = tested on: Rattus norvegicus; assay: Antiinflammatory activity in rat assessed as reduction of carrageenan-induced paw pressure at 20 mg/kg, po after 15 mins post carrageenan-challenge; assay type: functional; design: scale not given: the % may be the effect or the level left; summary of the method: as §2
[23] = tested on: Rattus norvegicus; assay: Antiinflammatory activity in rat assessed as reduction of carrageenan-induced paw pressure at 40 mg/kg, po after 60 mins post carrageenan-challenge; assay type: functional; design: scale not given: the % may be the effect or the level left; summary of the method: as §2
[24] = tested on: Rattus norvegicus; assay: Antiinflammatory activity in rat assessed as reduction of carrageenan-induced oedema in right hind paw at 20 mg/kg, po after 4 hrs post carrageenan-challenge; assay type: functional; design: scale not given: the % may be the effect or the level left; summary of the method: as §3

| Structure (SMILES) | Ratio IC50 [1] | inhibition [2] [%] | inhibition [3] [%] | IC50 [4] [µM] | IC50 [5] [µM] | also measured |
| --- | --- | --- | --- | --- | --- | --- |
| Cc1c(C(N)C(=O)OCCCO)cc(-c2ccc(S(C)(=O)=O)cc2)n1-c1ccc(F)cc1 (stereo not given) | > 13.2 | 100 | 23 | > 10 | 0.76 | – |
| Cc1c(C(N)C(=O)OCCCO[N+](=O)[O-])cc(-c2ccc(S(C)(=O)=O)cc2)n1-c1cccc(F)c1 (stereo not given) | > 6.62 | 100 | 5 | > 10 | 1.51 | – |
| Cc1c(C(N)C(=O)OCCCCO)cc(-c2ccc(S(C)(=O)=O)cc2)n1-c1ccc(F)cc1 (stereo not given) | > 45.5 | 100 | 10 | > 10 | 0.22 | – |
| Cc1c(C(N)C(=O)OCCCCO[N+](=O)[O-])cc(-c2ccc(S(C)(=O)=O)cc2)n1-c1ccc(F)cc1 (stereo not given) | > 10 | 82 | 1 | > 10 | – | Activity [6]: 26.9%; Activity [7]: 40.7%; IC50 [8]: 1.55 µM; solubility [9]: 70.8 µM (≈ 36.8 µg/mL); solubility [10]: > 200 µM |
| Cc1c(C(N)C(=O)OCCCCO[N+](=O)[O-])cc(-c2ccc(S(C)(=O)=O)cc2)n1-c1cccc(F)c1 (stereo not given) | > 7.09 | 59 | 15 | > 10 | 1.41 | – |
| Cc1c(C(N)C(=O)OCCCO)cc(-c2ccc(S(C)(=O)=O)cc2)n1-c1cccc(F)c1 (stereo not given) | > 8.4 | 79 | 30 | > 10 | 1.19 | – |
| Cc1c(C(N)C(=O)OCCCCO)cc(-c2ccc(S(C)(=O)=O)cc2)n1-c1cccc(F)c1 (stereo not given) | > 6.67 | 100 | 23 | > 10 | 1.5 | – |
| Cc1c(C(N)C(=O)OCCCO[N+](=O)[O-])cc(-c2ccc(S(C)(=O)=O)cc2)n1-c1ccc(F)cc1 (stereo not given) | > 12.2 | 95 | 0 | > 10 | – | Activity [11]: 59.6%; Activity [12]: 70%; Activity [13]: 40%; Activity [14]: 53%; Activity [15]: 44%; Activity [16]: 19%; IC50 [8]: 2.19 µM; Activity [17]: 36.2%; Activity [18]: 27%; Activity [19]: 46.1%; Activity [20]: 45%; Activity [21]: 15%; Activity [22]: 25%; Activity [23]: 16%; Activity [24]: 15%; solubility [9]: 80 µM (≈ 40.4 µg/mL); solubility [10]: > 200 µM |

— ChEMBL document CHEMBL2151030, “Improving the solubility of a new class of antiinflammatory pharmacodynamic hybrids, that release nitric oxide and inhibit cycloxygenase-2 isoenzyme” (Eur J Med Chem, 2012)
